Reference: ChEMBL document CHEMBL1158523, “Piperidine-based heterocyclic oxalyl amides as potent p38 alpha MAP kinase inhibitors” (Bioorg Med Chem Lett, 2010)

Columns and labels:
[1] = target: Mitogen-activated protein kinase 14 (Homo sapiens, UniProt Q16539); experiment: Inhibition of human p38alpha after 60 mins
Outline: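 Radiometric kinase assay measuring incorporation of γ-32P-ATP into biotinylated peptide substrate by human p38α (5 nM). 60 min at 30 °C, phosphoric acid stop, streptavidin capture, scintillation counting; background-subtracted IC50 versus no-inhibitor controls.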

Blood [2] = experiment: Inhibition of LPS-induced TNFalpha production in human diluted whole blood at 1 uM after 2 hrs by ELISA; type: functional
Blood [3] = experiment: Inhibition of LPS-induced TNFalpha production in human diluted whole blood after 2 hrs by ELISA; type: functional, tissue-based
Blood [4] = experiment: Inhibition of LPS-induced TNFalpha production in human diluted whole blood at 0.3 uM after 2 hrs by ELISA; type: functional

Mitogen-activated protein kinase 14, sequence (Q16539 whole entry): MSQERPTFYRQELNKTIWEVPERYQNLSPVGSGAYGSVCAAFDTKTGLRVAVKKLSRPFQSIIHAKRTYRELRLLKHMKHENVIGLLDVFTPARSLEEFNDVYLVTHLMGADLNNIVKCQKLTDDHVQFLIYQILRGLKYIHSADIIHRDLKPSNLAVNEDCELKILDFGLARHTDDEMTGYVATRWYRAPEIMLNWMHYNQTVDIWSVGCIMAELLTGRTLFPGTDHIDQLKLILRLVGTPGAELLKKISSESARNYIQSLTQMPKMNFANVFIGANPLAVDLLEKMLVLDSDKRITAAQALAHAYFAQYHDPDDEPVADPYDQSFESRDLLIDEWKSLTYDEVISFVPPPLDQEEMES

Row | Compound | IC50 [1] | IC50 (Blood [3]) | inhibition at 1 µM (Blood [2]) | inhibition at 0.3 µM (Blood [4])
1 | CN(C)C(=O)C(=O)c1ccc2c(c1)C=C(C(=O)N1CCC(Cc3ccc(F)cc3)CC1)C(C(F)(F)F)O2 (centres undefined) | > 10000 nM |  |  | 
2 | COc1cc2occ(C(=O)C(=O)N(C)C)c2cc1C(=O)N1CCC(Cc2ccc(F)cc2)CC1 | 600 nM |  | 10% | 
3 | CN(C)C(=O)C(=O)c1nn(C)c2cc(Cl)c(C(=O)N3CCC(Cc4ccc(F)cc4)CC3)cc12 | 100 nM |  |  | 26%
4 | COc1cc2[nH]cc(C(=O)C(=O)N(C)C)c2cc1C(=O)N1CCC(Cc2ccc(F)cc2)CC1 | 10 nM | 30 nM |  | 

Further compounds by falling IC50 [1], results first:

Row | IC50 [1] | IC50 (Blood [3]) | Compound | inhibition at 1 µM (Blood [2]) | inhibition at 0.3 µM (Blood [4])
5 | 945 nM |  | COc1ccc(C(=O)C(=O)N(C)C)cc1C(=O)N1CCC(Cc2ccc(F)cc2)CC1 | 17% | 
6 | 90 nM |  | Cc1[nH]c2ccc(C(=O)C(=O)N(C)C)cc2c1C(=O)N1CCC(Cc2ccc(F)cc2)CC1 |  | 
7 | 60 nM | 48 nM | COc1nc2[nH]cc(C(=O)C(=O)N(C)C)c2cc1C(=O)N1CCC(Cc2ccc(F)cc2)CC1 |  | 
8 | 18 nM | 100 nM | CN(C)C(=O)C(=O)c1c[nH]c2cc(Cl)c(C(=O)N3CCC(Cc4ccc(F)cc4)CC3)cc12 |  | 
